# Measured values taken from ChEMBL document CHEMBL1126128, “Nonprostanoid prostacyclin mimetics. 3. Structural variations of the diphenyl heterocycle moiety” (J Med Chem, 1992).
# Experiments:
# Format in all cases: functional
# [1] = Inhibition of ADP-induced aggregation of human blood platelets in plasma
# [2] = Compound was tested for inhibition of ADP-induced aggregation of blood platelets in human platelet rich plasma at >84 uM concentration
# Outline: (§1)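 Human platelet-rich plasma with aggregation triggered by ADP and followed by aggregometry. Each test acid was run at one stated upper concentration, and the read-out is percent inhibition of aggregation at that concentration. Each value is from a single experiment or is the mean of duplicate determinations.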
# [3] = Compound was tested for inhibition of ADP-induced aggregation of blood platelets in human platelet rich plasma at >68 uM concentration; outline: as §1
# [4] = Compound was tested for inhibition of ADP-induced aggregation of blood platelets in human platelet rich plasma at 20 uM concentration; outline: as §1
# [5] = Compound was tested for inhibition of ADP-induced aggregation of blood platelets in human platelet rich plasma at >65 uM concentration; outline: as §1
# [6] = Compound was tested for inhibition of ADP-induced aggregation of blood platelets in human platelet rich plasma at >32 uM concentration; outline: as §1
# [7] = Compound was tested for inhibition of ADP-induced aggregation of blood platelets in human platelet rich plasma at >75 uM concentration; outline: as §1
# [8] = Compound was tested for inhibition of ADP-induced aggregation of blood platelets in human platelet rich plasma at >78 uM concentration; outline: as §1
# [9] = Compound was tested for inhibition of ADP-induced aggregation of blood platelets in human platelet rich plasma at <80 uM concentration; outline: as §1
# [10] = Compound was tested for inhibition of ADP-induced aggregation of blood platelets in human platelet rich plasma at >60 uM concentration; outline: as §1
# [11] = Compound was tested for inhibition of ADP-induced aggregation of blood platelets in human platelet rich plasma at >82 uM concentration; outline: as §1
# [12] = Compound was tested for inhibition of ADP-induced aggregation of blood platelets in human platelet rich plasma at >76 uM concentration; outline: as §1
"IC50 ([1]; Homo sapiens, Plasma) [µM]",SMILES,other results
17.1,O=C(O)COc1cccc(CCc2nc(-c3ccc(Cl)cc3)c(-c3ccc(Cl)cc3)o2)c1,
4.4,Cc1nc(-c2ccccc2)c(-c2ccccc2)n1CCCCCCCC(=O)O,
7.9,O=C(O)CCCCCCCn1nc(-c2ccccc2)c(-c2ccccc2)nc1=O,
1.67,O=C(O)COc1cccc(CCc2cc(-c3ccccc3)n(-c3ccccc3)n2)c1,
> 84,O=C(O)COc1ccc(-n2cnc(-c3ccccc3)c2-c2ccccc2)cc1,Inhibition [2]: 23%
3.6,O=C(O)COc1cccc(CCn2nnc(C(c3ccccc3)c3ccccc3)n2)c1,
> 84,O=C(O)CCCCCCCCCCN(C(=O)c1ccccc1)c1ccccc1,
> 80,O=C(O)COc1ccc(/C=C/c2nnc(-c3ccccc3)n2-c2ccccc2)cc1,
> 68,O=C(O)COc1cccc(CCc2nc(-c3cccc(Cl)c3)c(-c3cccc(Cl)c3)o2)c1,Inhibition [3]: 0%
> 84,O=C(O)CCCCCCCn1nc(-c2ccccc2)c2ccccc2c1=O,
17.7,O=C(O)COc1cccc(CCc2nc(-c3cccc(F)c3)c(-c3cccc(F)c3)o2)c1,
29.7,O=C(O)CCCCCCCCn1cc(-c2ccccc2)c(-c2ccccc2)nc1=O,
0.75,O=C(O)COc1cccc(CCn2ncc(-c3ccccc3)c2-c2ccccc2)c1,
17,O=C(O)COc1cccc(CCc2nc(-c3ccsc3)c(-c3ccsc3)o2)c1,
1.9,O=C(O)COc1cccc(CCn2nc(-c3ccccc3)c(-c3ccccc3)cc2=O)c1,
29.2,O=C(O)CCCOc1ccc(-n2cnc(-c3ccccc3)c2-c2ccccc2)cc1,
4.1,O=C(O)CCCCCCCCn1nc(-c2ccccc2)n(-c2ccccc2)c1=O,
> 85,O=C(O)CCCCCCCCc1nnc(-c2ccccc2)n1-c1ccccc1,
> 20,O=C(O)COc1cccc(CCc2nc3c4ccccc4c4ccccc4c3o2)c1,inhibition at 20 µM [4]: 0%
29.4,O=C(O)CCCCCCCCN1C(=O)C(c2ccccc2)N(c2ccccc2)C1=O (stereo not drawn),
6.6,O=C(O)CCCCCCCCc1nc(-c2ccccc2)c(-c2ccccc2)o1,
> 65,O=C(O)CCCCCCCSc1nnc(-c2ccccc2)c(-c2ccccc2)c1-c1ccccc1,

"IC50 ([1]; Homo sapiens, Plasma) [µM]",SMILES,other results
> 65,CSc1ccc(-c2nc(CCc3cccc(OCC(=O)O)c3)oc2-c2ccc(SC)cc2)cc1,Inhibition [5]: 32%
7.9,O=C(O)CCCCCCCn1nnc(C(c2ccccc2)c2ccccc2)n1,
> 78,O=C(O)CCCCCCCSc1cc(-c2ccccc2)c(-c2ccccc2)nn1,
5.2,COc1ccc(-c2nc(CCc3cccc(OCC(=O)O)c3)oc2-c2ccc(OC)cc2)cc1,
4.5,O=C(O)CCCCCCCCn1cc(-c2ccccc2)c(-c2ccccc2)n1 [listing 1 of 2 here],
2.1,O=C(O)COc1cccc(CCn2nc(-c3ccccc3)c(-c3ccccc3)nc2=O)c1,
> 80,O=C(O)CCCCCCCCn1ccc(C(c2ccccc2)c2ccccc2)n1,
> 82,O=C(O)CCCCCCCCn1nccc1C(c1ccccc1)c1ccccc1,
28.3,CCc1ccc(-c2nc(CCc3cccc(OCC(=O)O)c3)oc2-c2ccc(CC)cc2)cc1,
> 32,O=C(O)CCCCOc1cccc(-n2cnc(-c3ccccc3)c2-c2ccccc2)c1,Inhibition [6]: 23%
3.8,O=C(O)CCCCCCCn1c(-c2ccccc2)nc(-c2ccccc2)c1-c1ccccc1,
> 84,O=C(O)CCCCCCCn1nnnc1C(c1ccccc1)c1ccccc1,
3.9,O=C(O)CCCCCCCCn1c(-c2ccccc2)nc(-c2ccccc2)c1-c1ccccc1,
,O=C(O)CCCCCCCCn1cc(-c2ccccc2)c(-c2ccccc2)n1 [listing 2 of 2 here],IC50 [1]: 5.8 µM
> 84,O=C(O)CCCCCCCn1nc(-c2ccccc2)n(-c2ccccc2)c1=O,
> 79,O=C(O)COc1cccc(CCC(=O)NCC(c2ccccc2)c2ccccc2)c1,
7.2,COc1cccc(-c2nc(CCc3cccc(OCC(=O)O)c3)oc2-c2cccc(OC)c2)c1,
11.6,Cc1ccccc1-c1nc(CCc2cccc(OCC(=O)O)c2)oc1-c1ccccc1C,
2.88,O=C(O)COc1cccc(CCc2nc(-c3ccccc3)c(-c3ccccc3)[nH]2)c1,
> 63,O=C(O)COc1cccc(CCc2cc(-c3ccccc3)n(C(c3ccccc3)c3ccccc3)n2)c1,
> 75,Cc1cccc(-c2nc(CCc3cccc(OCC(=O)O)c3)oc2-c2cccc(C)c2)c1,Inhibition [7]: 30%
1.38,O=C(O)CCCCCCCn1cc(-c2ccccc2)c(-c2ccccc2)n1,

"IC50 ([1]; Homo sapiens, Plasma) [µM]",SMILES,other results
> 78,O=C(O)COc1cccc(CCc2nc(C3CCCCC3)c(C3CCCCC3)o2)c1,Inhibition [8]: 25%
7.4,O=C(O)COc1cccc(CCc2nc(-c3cccs3)c(-c3cccs3)o2)c1,
25.6,O=C(O)CCCCCCCn1cc(-c2ccccc2)c(-c2ccccc2)nc1=O,
4.64,O=C(O)CCCCCCCn1c(C(F)(F)F)nc(-c2ccccc2)c1-c1ccccc1,
< 80,O=C(O)CCCOc1cccc(-n2cnc(-c3ccccc3)c2-c2ccccc2)c1,Inhibition [9]: 57%
0.87,O=C(O)COc1cccc(CCn2cc(-c3ccccc3)c(-c3ccccc3)n2)c1,
24.5,O=C(O)COc1cccc(CCn2nc(-c3ccccc3)c(-c3ccccc3)c2-c2ccccc2)c1,
12.7,O=C(O)COc1cccc(CCc2nnc(-c3ccccc3)n2-c2ccccc2)c1,
> 90,O=C(O)CCCCCCCCN(C(=O)c1ccccc1)c1ccccc1,
12.6,O=C(O)COc1cccc(CCc2nc(-c3ccc(Br)cc3)c(-c3ccc(Br)cc3)o2)c1,
> 82,O=C(O)COc1cccc(CCC(=O)NC(c2ccccc2)c2ccccc2)c1,
> 74,O=C(O)CCCCCCCSc1nnc(-c2ccccc2)c(-c2ccccc2)n1,
2.99,O=C(O)COc1cccc(/C=C/c2nnc(-c3ccccc3)n2-c2ccccc2)c1,
> 81,O=C(O)CCCCCCCCn1c(=O)c2ccccc2n(-c2ccccc2)c1=O,
> 81,O=C(O)CCCCCCCCn1nnnc1C(c1ccccc1)c1ccccc1,
0.4,O=C(O)CCCCCCCCn1nc(-c2ccccc2)c(-c2ccccc2)c1-c1ccccc1,
> 60,O=C(O)COc1cccc(CCc2nc(-c3ccc(C(F)(F)F)cc3)c(-c3ccc(C(F)(F)F)cc3)o2)c1,Inhibition [10]: 1%
> 88,O=C(O)CCCCCCCc1nnc(-c2ccccc2)n1-c1ccccc1,
3.04,Cc1nc(-c2ccccc2)c(-c2ccccc2)n1CCCCCCCCC(=O)O,
> 82,O=C(O)CCCCCCCCCc1nnc(-c2ccccc2)n1-c1ccccc1,
10.7,O=C(O)CCCCCCCCn1nnc(C(c2ccccc2)c2ccccc2)n1,
5,O=C(O)COc1cccc(CCn2cnc(-c3ccccc3)c2-c2ccccc2)c1,

"IC50 ([1]; Homo sapiens, Plasma) [µM]",SMILES,other results
> 67,O=C(O)CCCCCCCCn1nc(-c2ccccc2)c(-c2ccccc2)c(-c2ccccc2)c1=O,
58.4,O=C(O)CCCCCCCCn1cnc(-c2ccccc2)c1-c1ccccc1,
35.9,O=C(O)CCCCCCCOc1ncc(-c2ccccc2)c(-c2ccccc2)n1,
4.8,O=C(O)COc1cccc(CCc2nc(-c3ccc(F)cc3)c(-c3ccc(F)cc3)o2)c1,
> 85,O=C(O)CCCCCCCCn1nc(-c2ccccc2)c2ccccc2c1=O,
0.86,O=C(O)COc1cccc(CCc2nc(-c3ccccc3)c(-c3ccccc3)s2)c1,
10.3,O=C(O)CCCCCCCCn1cc(-c2ccccc2)c(-c2ccccc2)c1,
4.1,O=C(O)CCCCCCCn1nc(-c2ccccc2)c(-c2ccccc2)cc1=O,
> 68,O=C(O)CCCCCCCn1nc(-c2ccccc2)c(-c2ccccc2)c(-c2ccccc2)c1=O,
> 80,O=C(O)COc1ccc(CCc2nnc(-c3ccccc3)n2-c2ccccc2)cc1,
> 78,O=C(O)CCCCCCCCN1C(=O)NC(c2ccccc2)(c2ccccc2)C1=O,
4.9,O=C(O)CCCCCCCCn1nc(-c2ccccc2)c(-c2ccccc2)nc1=O,
0.34,Cc1ccc(-c2nc(CCc3cccc(OCC(=O)O)c3)oc2-c2ccc(C)cc2)cc1,
1.57,O=C(O)COc1cccc(CCn2nc(-c3ccccc3)n(-c3ccccc3)c2=O)c1,
> 82,O=C(O)COc1cccc(-n2cnc(-c3ccccc3)c2-c2ccccc2)c1,Inhibition [11]: 18%
> 82,O=C(O)COc1cccc(Cn2cnc(-c3ccccc3)c2-c2ccccc2)c1,
> 79,O=C(O)CCCCCCCCOc1ncc(-c2ccccc2)c(-c2ccccc2)n1,
7.2,O=C(O)CCCCCCCCn1nc(-c2ccccc2)c(-c2ccccc2)cc1=O,
> 76,O=C(O)CCCCOc1ccc(-n2cnc(-c3ccccc3)c2-c2ccccc2)cc1,Inhibition [12]: 31%
8.19,O=C(O)CCCCCCCn1cnc(-c2ccccc2)c1-c1ccccc1,
1.4,O=C(O)COc1cccc(CCc2nc(-c3ccccc3F)c(-c3ccccc3F)o2)c1,
